The test concerns the target T1, 17-beta-hydroxysteroid dehydrogenase type 2 (Homo sapiens) (UniProt P37059).
T1 sequence (whole entry): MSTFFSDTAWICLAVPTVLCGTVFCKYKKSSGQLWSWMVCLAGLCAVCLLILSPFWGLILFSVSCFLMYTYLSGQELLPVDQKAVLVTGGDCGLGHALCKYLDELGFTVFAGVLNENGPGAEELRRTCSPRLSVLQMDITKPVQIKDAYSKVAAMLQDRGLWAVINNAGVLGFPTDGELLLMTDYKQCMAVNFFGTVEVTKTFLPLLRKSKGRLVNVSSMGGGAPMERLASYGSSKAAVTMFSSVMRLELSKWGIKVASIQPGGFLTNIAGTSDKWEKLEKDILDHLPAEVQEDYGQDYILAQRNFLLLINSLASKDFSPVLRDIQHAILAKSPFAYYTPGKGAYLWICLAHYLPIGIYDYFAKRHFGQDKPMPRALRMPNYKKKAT
As to the kind of experiment: Inhibition of 17beta-HSD2 (unknown origin) expressed in HEK293 cells lysate assessed as residual enzyme activity at 20 uM. Type of test: cell-free. The method, boiled down: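 Human 17β-HSD2 from lysates of calcium-phosphate-transfected HEK-293 cells (harvested 48 h). Incubated 10 min at 37 °C in TS2 buffer (pH 7.4) with inhibitor or 0.2% DMSO/chloroform. Substrate 190 nM unlabeled plus 10 nM radiolabeled estradiol with 500 μM NAD+. Stopped with excess estradiol/estrone. Radiolabeled steroids separated by TLC and counted; at least three independent measurements. Rest activity at 20 μM as % of control.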

Consider `CC(=O)Nc1ccc(S(=O)(=O)Oc2ccc3c(c2)NCCC3)cc1`, for which the Activity is greater than 70%.

On to `Cc1cc(C)c(S(=O)(=O)Nc2ccc(O)cc2)c(C)c1`, for which the Activity was determined as 33%.

In the case of `Cc1ccc(Cl)cc1NS(=O)(=O)c1ccc(F)cc1`, the Activity was greater than 70%.

With `C/C(=N\NC(=O)COc1ccc(C)cc1Br)c1ccc(O)cc1O`, the Activity is greater than 70%.

Regarding `O=C(CSc1ncccn1)Nc1cccc2nsnc12`, the Activity is greater than 70%.

As to `COc1ccc(NS(=O)(=O)c2cc(C)ccc2C)cc1`, the Activity was greater than 70%.

For `COc1ccccc1OS(=O)(=O)c1ccc(NC(C)=O)cc1`, the Activity is greater than 70%.

For the compound `CCc1ccc(CC)c(S(=O)(=O)Nc2cc(OC)ccc2OC)c1`, the Activity is greater than 70%.

In the case of `COc1cc(C)c(S(=O)(=O)Nc2ccc(C(=O)O)cc2)cc1C`, the Activity was greater than 70%.

In the case of `O=S(=O)(Nc1ccc(F)c(Cl)c1)c1ccc(F)cc1`, the Activity was 45%.

In the case of `COc1ccc(/C=N/NC(=O)COc2c(Br)cc(C)cc2Br)c(OC)c1`, the Activity was found to be 38%.

On to `COc1ccc(S(=O)(=O)Nc2ccc(C)c(O)c2)cc1`, for which the Activity was determined as 47%.

Regarding `COc1ccc(NS(=O)(=O)c2ccc(Cl)cc2)cc1`, the Activity is greater than 70%.

In the case of `O=S(=O)(Nc1ccccc1F)c1ccc(Br)cc1`, the Activity is greater than 70%.

`COc1ccccc1OS(=O)(=O)c1ccc(C(C)(C)C)cc1`: the Activity is 51%.

With `CC(=O)Nc1ccccc1NS(=O)(=O)c1c(C)c(C)cc(C)c1C`, the Activity is greater than 70%.

Consider `O=S(=O)(Nc1ccccc1CO)c1ccc(Cl)cc1`, for which the Activity was greater than 70%.

As to `Cc1ccc(NS(=O)(=O)c2ccc(Cl)cc2)cc1O`, the Activity came out at 45%.

For the compound `CC(=O)Nc1ccccc1OS(=O)(=O)c1ccc(C)c(C)c1`, the Activity is greater than 70%.

For `Cc1ccc(C)c(S(=O)(=O)Nc2ccc(O)cc2)c1`, the Activity turned out to be 39%.

On to `CC(O)c1ccccc1NS(=O)(=O)c1ccc(F)cc1` (configuration not stated), for which the Activity is greater than 70%.

As for `Cc1cc(S(=O)(=O)Nc2cc(Cl)ccc2O)ccc1F`, the Activity amounted to 44%.

For `COc1cc(C)c(S(=O)(=O)Nc2ccc(Cl)cc2)cc1C`, the Activity was greater than 70%.

For the compound `Cc1cc(Br)c(OCC(=O)N/N=C/c2c(C)cc(O)cc2O)c(Br)c1`, the Activity was 64%.

Regarding `O=S(=O)(Nc1ccc(O)cc1)c1ccc(Cl)cc1`, the Activity amounted to 55%.

For `CCC(=O)c1ccc(OS(=O)(=O)c2ccc(NC(C)=O)cc2)cc1`, the Activity stood at 67%.

With `O=S(=O)(Nc1cccc(Cl)c1)c1ccc(F)cc1`, the Activity was greater than 70%.

For the origin of these results see ChEMBL document CHEMBL3351838, “Ligand-based pharmacophore modeling and virtual screening for the discovery of novel 17β-hydroxysteroid dehydrogenase 2 inhibitors” (J Med Chem, 2014).
